Reference: ChEMBL document CHEMBL5244265 (Bioorg Med Chem, 2020)

Assays:
[1] = Inhibition of Bacillus licheniformis Proteinase A using Z-GPR-AMC as substrate by fluorescence based analysis
Summary of the method: (§1)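 Each enzyme was read as a time course of rising fluorescence from cleavage of its AMC-labelled peptide substrate. The initial linear slope (signal/min) was analysed. Non-human sources: chymotrypsin from bovine pancreas, proteinase A from B. licheniformis, proteinase K from T. album limber.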

Kallikrein-7 [2] = target: T1, Kallikrein-7 (Homo sapiens, UniProt P49862); test: Inhibition of KLK7 (unknown origin)
Summary of the method: (§2)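 Fluorogenic assay with HNE (MeOSucAAPV-AMC substrate) or human KLK7 ([…] substrate). Test compounds ran as a 10-dose, 3-fold dilution series from 1 μM in duplicate, with controls tested in the same run. Activity was taken from the initial linear slope of the fluorescence increase over time. Results are mean of n = 2, expressed relative to 0.5% DMSO vehicle.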
Target sequence in this assay (P49862 whole entry): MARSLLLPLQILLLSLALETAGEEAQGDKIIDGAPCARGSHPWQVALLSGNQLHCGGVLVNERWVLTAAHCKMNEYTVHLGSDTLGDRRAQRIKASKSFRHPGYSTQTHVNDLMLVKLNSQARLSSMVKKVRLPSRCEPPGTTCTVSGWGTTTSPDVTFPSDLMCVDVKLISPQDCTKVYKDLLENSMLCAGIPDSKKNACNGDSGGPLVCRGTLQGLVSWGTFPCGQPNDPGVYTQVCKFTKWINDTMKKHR

Kallikrein-7 [3] = target: T1, Kallikrein-7; test: Inhibition of human recombinant kallikrein 7 (23 to 252 residues) using MCA-RPKPVE-Nval-WRK(Dnp)-NH2 as substrate by fluorescence based analysis; summary of the method: as §2
Target sequence in this assay (P49862 whole entry): as above

Kallikrein-7 [4] = target: T1, Kallikrein-7; test: Inhibition of human recombinant kallikrein 7 (23 to 252 residues) using MCA-RPKPVE-Nval-WRK(Dnp)-NH2 as substrate by fluorescence based analysis relative to tutuilamide A; summary of the method: as §2
Target sequence in this assay (P49862 30-253 limits assumed): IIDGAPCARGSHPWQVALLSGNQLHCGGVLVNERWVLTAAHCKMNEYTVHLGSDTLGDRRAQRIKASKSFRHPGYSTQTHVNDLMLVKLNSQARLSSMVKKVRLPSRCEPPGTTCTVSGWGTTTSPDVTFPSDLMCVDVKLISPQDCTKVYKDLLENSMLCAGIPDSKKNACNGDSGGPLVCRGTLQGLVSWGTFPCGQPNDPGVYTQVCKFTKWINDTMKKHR

[5] = target: T2, Neutrophil elastase (Homo sapiens) (UniProt P08246); test: Inhibition of elastase in human neutrophil using N-(OMe-succinyl)-Ala-Ala-Pro-Val-p-nitroanilide as substrate preincubated with enzyme for 15 mins followed by substrate addition and measured every 30s for 30 mins by absorbance based analysis relative to tutuilamide A; conditions: time 45.0 min
T2 sequence (whole entry): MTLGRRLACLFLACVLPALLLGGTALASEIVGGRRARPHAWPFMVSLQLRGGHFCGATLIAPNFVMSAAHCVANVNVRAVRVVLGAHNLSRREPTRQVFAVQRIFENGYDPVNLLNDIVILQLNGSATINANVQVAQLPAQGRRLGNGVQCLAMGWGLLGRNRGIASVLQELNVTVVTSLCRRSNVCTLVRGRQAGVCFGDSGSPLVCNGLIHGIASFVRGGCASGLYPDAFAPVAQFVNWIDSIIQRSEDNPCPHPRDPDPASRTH
Summary of the method: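 Human neutrophil elastase, from a 100 μg/mL enzyme stock in 0.1 M Tris–0.5 M NaCl (pH 7.5), was preincubated with compound at varying doses or DMSO vehicle for 15 min at room temperature in the same buffer. The p-nitroanilide substrate was added from a 2 mM stock, and A405 was read every 30 s for 30 min. Activity was taken as the initial slope, expressed as % of the uninhibited reaction, and IC50 came from dose-response.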

[6] = Inhibition of chymotrypsin in bovine pancreas using Suc-AAPF-AMC as substrate by fluorescence based analysis; assay type: tissue-based, Bos taurus; summary of the method: as §1
Neutrophil elastase [7] = target: T3, Neutrophil elastase (Homo sapiens, UniProt P08246); test: Inhibition of elastase in human neutrophil using MeOSuc-AAPV-AMC as substrate by fluorescence based analysis; assay type: cell-based; summary of the method: as §2
T3 sequence (P08246 whole entry): T2 sequence (whole entry)

[8] = Inhibition of Tritirachium album limber Proteinase K using H-D-CHA -Ala-Arg-AMC.2AcOH as substrate by fluorescence based analysis; set-up: species or system Parengyodontium album; summary of the method: as §1
[9] = Selectivity ratio of IC50 for chymotrypsin in bovine pancreas to IC50 for human neutrophil elastase
[10] = target: T2, Neutrophil elastase (Homo sapiens); test: Inhibition of elastase in human neutrophil using MeOSuc-AAPV-AMC as substrate by fluorescence based analysis relative to sivelestat; assay type: cell-based; summary of the method: as §2
Kallikrein-7 [11] = target: T1, Kallikrein-7; test: Inhibition of human recombinant kallikrein 7 (23 to 252 residues) using MCA-RPKPVE-Nval-WRK(Dnp)-NH2 as substrate by fluorescence based analysis relative to gabexate mesylate; summary of the method: as §2
Target sequence in this assay (P49862 30-253 limits assumed): as the sequence (P49862 30-253 limits assumed) above

Bacillus licheniformis = test: Inhibition of Bacillus licheniformis Proteinase A using Z-GPR-AMC as substrate by fluorescence based analysis relative to leupeptin; summary of the method: as §1
Parengyodontium album = test: Inhibition of Tritirachium album limber Proteinase K using H-D-CHA -Ala-Arg-AMC.2AcOH as substrate by fluorescence based analysis relative to proteinase K inhibitor; summary of the method: as §1
Neutrophil elastase [12] = target: T3, Neutrophil elastase; test: Inhibition of elastase in human neutrophil using N-(OMe-succinyl)-Ala-Ala-Pro-Val-p-nitroanilide as substrate preincubated with enzyme for 15 mins followed by substrate addition and measured every 30s for 30 mins by absorbance based analysis
Summary of the method: (§3)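 HNE stock at 100 μg/mL and substrate stock at 2 mM, both in 0.1 M Tris–0.5 M NaCl pH 7.5. Compound or DMSO was preincubated with enzyme in the same buffer for 15 min at room temperature, then substrate was added. A405 was read every 30 s for 30 min. Activity was taken from the initial slope as a percentage of the uninhibited reaction.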

[13] = target: T2, Neutrophil elastase (Homo sapiens); test: Inhibition of elastase in human neutrophil using N-(OMe-succinyl)-Ala-Ala-Pro-Val-p-nitroanilide as substrate preincubated with enzyme for 15 mins followed by substrate addition and measured every 30s for 30 mins by absorbance based analysis relative to symplostatin 5; conditions: time 45.0 min; summary of the method: as §3
[14] = target: T2, Neutrophil elastase (Homo sapiens); test: Inhibition of elastase in human neutrophil using N-(OMe-succinyl)-Ala-Ala-Pro-Val-p-nitroanilide as substrate preincubated with enzyme for 15 mins followed by substrate addition and measured every 30s for 30 mins by absorbance based analysis relative to sivelestat; conditions: time 45.0 min; summary of the method: as §3
[15] = Inhibition of porcine pancreatic elastase; set-up: species or system Sus scrofa

SMILES: CC(=O)N[C@@H](CC(C)C)C(=O)N[C@@H](CC(C)C)C(=O)N[C@H](C=O)CCCNC(=N)N [LEUPEPTIN]
- IC50 [1]: 129000 nM

SMILES: CC[C@H](C)[C@@H]1NC(=O)[C@H](Cc2ccc(OCc3ccn(C)n3)cc2)N(C)C(=O)[C@H]([C@@H](C)CC)N2C(=O)[C@H](CC[C@H]2O)NC(=O)[C@H](CC(C)C)NC(=O)[C@@H](NC(=O)[C@H](CCC(N)=O)NC(=O)C(C)C)[C@@H](C)OC1=O
- IC50 (Kallikrein-7 [2]): 0.2 nM

SMILES: CCOC(=O)c1ccc(OC(=O)CCCCCNC(=N)N)cc1
- IC50 (Kallikrein-7 [3]): 28400 nM

SMILES: C/C=C1\NC(=O)[C@@H](NC(=O)[C@H](CCC(N)=O)NC(=O)CCCCC)[C@@H](C)OC(=O)[C@H](C(C)C)NC(=O)[C@H](Cc2ccc(O)cc2)N(C)C(=O)[C@H](Cc2ccccc2)N2C(=O)[C@H](CC[C@H]2O)NC1=O [LYNGBYASTATIN 7]
- IC50 (Kallikrein-7 [3]): 3.1 nM
- fold change (FC) (Kallikrein-7 [4]): 1.6
- fold change (FC) [5]: 1.5

SMILES: C/C=C1\NC(=O)[C@@H](NC(=O)[C@@H](NC(=O)[C@H](C)NC(=O)C/C(C)=C/Cl)[C@@H](C)CC)[C@@H](C)OC(=O)[C@H](C(C)C)NC(=O)[C@H](Cc2ccc(O)cc2)N(C)C(=O)[C@H](Cc2ccccc2)N2C(=O)[C@H](CC[C@H]2O)NC1=O
- IC50 [6]: 97.4 nM
- IC50 (Neutrophil elastase [7]): 0.73 nM
- IC50 (Kallikrein-7 [3]): 5 nM
- IC50 [1]: 31.3 nM
- IC50 [8]: 12.3 nM
- Ratio IC50 [9]: 100
- fold change (FC) [10]: 5
- fold change (FC) (Kallikrein-7 [11]): 5680
- fold change (FC) (Bacillus licheniformis): 4000
- fold change (FC) (Parengyodontium album): 15
- IC50 (Neutrophil elastase [12]): 44 nM
- fold change (FC) [13]: 2.1
- fold change (FC) [14]: 2.9
- IC50 [15]: 1.2 nM

SMILES: CC[C@@H](C)[C@H]1C(=O)N(C)[C@@H](Cc2ccc(O)cc2)C(=O)N[C@H]([C@H](C)CC)C(=O)O[C@H](C)[C@H](NC(=O)[C@H](CCC(N)=O)NC(=O)C(C)C)C(=O)N[C@@H](CC(C)C)C(=O)N[C@H]2CC[C@@H](O)N1C2=O
- IC50 (Kallikrein-7 [2]): 1 nM
